# According to ChEMBL document CHEMBL3792365, “Dioxol and dihydrodioxin analogs of 2- and 3-phenylacetonitriles as potent anti-cancer agents with nanomolar activity against a variety of human cancer cells” (2016):
# Columns and labels:
# Format in all cases: functional
# [1] = Growth inhibition of human HCT116 cells after 48 hrs by sulforhodamine B assay; conditions: HCT-116, 48 h
# How it was run: (§1)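 Five-dose testing against a 60-line human tumor cell panel. GI50 is the drug concentration giving a 50% reduction in net protein increase relative to untreated control cells.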
# [2] = Growth inhibition of human OVCAR3 cells at 10 uM after 48 hrs by sulforhodamine B assay; conditions: OVCAR-3, 48 h, values are per cent of control
# [3] = Growth inhibition of human HL-60(TB) cells at 10 uM after 48 hrs by sulforhodamine B assay; conditions: HL-60, 48 h, values are per cent of control
# MCF7 = assay: Growth inhibition of human MCF7 cells at 10 uM after 48 hrs by sulforhodamine B assay; conditions: MCF7, 48 h, values are per cent of control
# 786-0 = assay: Growth inhibition of human 786-0 cells at 10 uM after 48 hrs by sulforhodamine B assay; conditions: 786-0, 48 h, values are per cent of control
# SK-MEL-5 [4] = assay: Growth inhibition of human SK-MEL-5 cells at 10 uM after 48 hrs by sulforhodamine B assay; conditions: SK-MEL-5, 48 h, values are per cent of control
# SK-MEL-5 [5] = assay: Growth inhibition of human SK-MEL-5 cells after 48 hrs by sulforhodamine B assay; conditions: SK-MEL-5, 48 h
# How it was run: (§2)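 Five-dose concentration series run across a panel of 60 human tumour cell lines. GI50 is taken as the drug concentration giving a 50% reduction in net protein increase relative to untreated control cells.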
# [6] = Growth inhibition of human IGROV1 cells after 48 hrs by sulforhodamine B assay; conditions: IGROV-1, 48 h; how it was run: as §1
# [7] = Growth inhibition of human NCI-ADR-RES cells at 10 uM after 48 hrs by sulforhodamine B assay; conditions: values are per cent of control
# MDA-MB-231 = assay: Growth inhibition of human MDA-MB-231 cells after 48 hrs by sulforhodamine B assay; conditions: MDA-MB-231, 48 h; how it was run: as §1
# [8] = Growth inhibition of human SF295 cells after 48 hrs by sulforhodamine B assay; conditions: SF-295, 48 h; how it was run: as §2
# U-251 = assay: Growth inhibition of human U251 cells after 48 hrs by sulforhodamine B assay; conditions: U-251, 48 h; how it was run: as §2
# [9] = Growth inhibition of human UACC257 cells at 10 uM after 48 hrs by sulforhodamine B assay; conditions: UACC-257, 48 h, values are per cent of control
# [10] = Growth inhibition of human SF539 cells after 48 hrs by sulforhodamine B assay; conditions: SF-539, 48 h; how it was run: as §2
# [11] = Growth inhibition of human HL-60(TB) cells after 48 hrs by sulforhodamine B assay; conditions: HL-60, 48 h
# How it was run: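 Five-dose study across the 60-cell human tumour panel. GI50 is the drug concentration giving a 50% reduction in net protein increase relative to control cells.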
# [12] = Growth inhibition of human RXF393 cells at 10 uM after 48 hrs by sulforhodamine B assay; conditions: RXF 393, 48 h, values are per cent of control
# [13] = Growth inhibition of human HOP92 cells at 10 uM after 48 hrs by sulforhodamine B assay; conditions: HOP-92, 48 h, values are per cent of control
# NCI-H522 = assay: Growth inhibition of human NCI-H522 cells after 48 hrs by sulforhodamine B assay; conditions: NCI-H522, 48 h; how it was run: as §2
# MDA-MB-435 = assay: Growth inhibition of human MDA-MB-435 cells after 48 hrs by sulforhodamine B assay; conditions: MDA-MB-435, 48 h; how it was run: as §1
# [14] = Growth inhibition of human UACC62 cells after 48 hrs by sulforhodamine B assay; conditions: UACC-62, 48 h
# How it was run: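 Five-dose testing across the 60-line human tumour cell panel. GI50 is the drug concentration that gives a 50% reduction in net protein increase relative to control cells.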
# [15] = Growth inhibition of human OVCAR3 cells after 48 hrs by sulforhodamine B assay; conditions: OVCAR-3, 48 h; how it was run: as §2
# SK-MEL-28 = assay: Growth inhibition of human SK-MEL-28 cells after 48 hrs by sulforhodamine B assay; conditions: SK-MEL-28, 48 h; how it was run: as §2
# [16] = Growth inhibition of human SNB75 cells after 48 hrs by sulforhodamine B assay; conditions: SNB-75, 48 h; how it was run: as §2
# [17] = Growth inhibition of human OVCAR8 cells at 10 uM after 48 hrs by sulforhodamine B assay; conditions: OVCAR-8, 48 h, values are per cent of control
# [18] = Growth inhibition of human RPMI8226 cells at 10 uM after 48 hrs by sulforhodamine B assay; conditions: RPMI-8226, 48 h, values are per cent of control
# [19] = Growth inhibition of human PC3 cells after 48 hrs by sulforhodamine B assay; conditions: PC-3, 48 h; how it was run: as §2
# [20] = Growth inhibition of human NCI-ADR-RES cells after 48 hrs by sulforhodamine B assay; how it was run: as §2
# [21] = Growth inhibition of human HCC2998 cells after 48 hrs by sulforhodamine B assay; conditions: HCC 2998, 48 h; how it was run: as §1
# [22] = Growth inhibition of human PC3 cells at 10 uM after 48 hrs by sulforhodamine B assay; conditions: PC-3, 48 h, values are per cent of control
# ACHN = assay: Growth inhibition of human ACHN cells at 10 uM after 48 hrs by sulforhodamine B assay; conditions: values are per cent of control
# [23] = Growth inhibition of human SKOV3 cells after 48 hrs by sulforhodamine B assay; conditions: SK-OV-3, 48 h; how it was run: as §2
# CCRF-CEM [24] = assay: Growth inhibition of human CCRF-CEM cells at 10 uM after 48 hrs by sulforhodamine B assay; conditions: values are per cent of control
# SK-MEL-2 = assay: Growth inhibition of human SK-MEL-2 cells after 48 hrs by sulforhodamine B assay; conditions: SK-MEL-2, 48 h; how it was run: as §2
# Malme-3M = assay: Growth inhibition of human MALME-3M cells at 10 uM after 48 hrs by sulforhodamine B assay; conditions: values are per cent of control
# M14 = assay: Growth inhibition of human M14 cells after 48 hrs by sulforhodamine B assay; conditions: M14, 48 h; how it was run: as §1
# SR = assay: Growth inhibition of human SR cells at 10 uM after 48 hrs by sulforhodamine B assay; conditions: values are per cent of control
# CCRF-CEM [25] = assay: Growth inhibition of human CCRF-CEM cells after 48 hrs by sulforhodamine B assay; how it was run: as §1
# [26] = Growth inhibition of human HOP92 cells after 48 hrs by sulforhodamine B assay; conditions: HOP-92, 48 h; how it was run: as §1
# [27] = Growth inhibition of human SKOV3 cells at 10 uM after 48 hrs by sulforhodamine B assay; conditions: SK-OV-3, 48 h, values are per cent of control
# [28] = Growth inhibition of human HCT15 cells at 10 uM after 48 hrs by sulforhodamine B assay; conditions: HCT-15, 48 h, values are per cent of control
# A549 = assay: Growth inhibition of human A549/ATCC cells after 48 hrs by sulforhodamine B assay; conditions: A549, 48 h; how it was run: as §1
# [29] = Growth inhibition of human COLO205 cells after 48 hrs by sulforhodamine B assay; conditions: COLO 205, 48 h; how it was run: as §1
# [30] = Growth inhibition of human MOLT4 cells at 10 uM after 48 hrs by sulforhodamine B assay; conditions: MOLT-4, 48 h, values are per cent of control
compound,measurement,setting,value
N#C/C(=C\c1cc2ccccc2s1)c1ccc2c(c1)OCO2,GI50,[1],40 nM
same,"growth, % of control at 10 µM",[2],-29.5%
same,"growth, % of control at 10 µM",[3],0.5%
same,"growth, % of control at 10 µM",MCF7,16.3%
same,"growth, % of control at 10 µM",786-0,44.7%
same,"growth, % of control at 10 µM",SK-MEL-5 [4],16.6%
same,GI50,SK-MEL-5 [5],60 nM
same,GI50,[6],90 nM
same,"growth, % of control at 10 µM",[7],-1.9%
same,GI50,MDA-MB-231,180 nM
same,GI50,[8],40 nM
same,GI50,U-251,60 nM
same,"growth, % of control at 10 µM",[9],72.8%
same,GI50,[10],40 nM
same,GI50,[11],30 nM
same,"growth, % of control at 10 µM",[12],-2.6%
same,"growth, % of control at 10 µM",[13],60.8%
same,GI50,NCI-H522,20 nM
same,GI50,MDA-MB-435,20 nM
same,GI50,[14],60 nM
same,GI50,[15],40 nM
same,GI50,SK-MEL-28,240 nM
same,GI50,[16],20 nM
same,"growth, % of control at 10 µM",[17],14%
same,"growth, % of control at 10 µM",[18],9.3%
same,GI50,[19],60 nM
same,GI50,[20],40 nM
same,GI50,[21],270 nM
same,"growth, % of control at 10 µM",[22],25.8%
same,"growth, % of control at 10 µM",ACHN,38.8%
same,GI50,[23],60 nM
same,"growth, % of control at 10 µM",CCRF-CEM [24],16.8%
same,GI50,SK-MEL-2,40 nM
same,"growth, % of control at 10 µM",Malme-3M,55.1%
same,GI50,M14,40 nM
same,"growth, % of control at 10 µM",SR,13.5%
same,GI50,CCRF-CEM [25],50 nM
same,GI50,[26],17000 nM
same,"growth, % of control at 10 µM",[27],20.7%
same,"growth, % of control at 10 µM",[28],20.4%
same,GI50,A549,90 nM
same,GI50,[29],30 nM
same,"growth, % of control at 10 µM",[30],17.4%
COc1ccc(/C(C#N)=C/c2ccc3c(c2)OCCO3)cc1OC,GI50,[1],2710 nM
same,"growth, % of control at 10 µM",[3],-15.7%
same,"growth, % of control at 10 µM",MCF7,20.1%
same,"growth, % of control at 10 µM",786-0,39.3%
same,"growth, % of control at 10 µM",SK-MEL-5 [4],16.8%
same,GI50,SK-MEL-5 [5],840 nM
same,GI50,[6],9400 nM
same,"growth, % of control at 10 µM",[7],24.5%
same,GI50,MDA-MB-231,4690 nM
same,GI50,[8],2490 nM
same,GI50,U-251,3970 nM
same,"growth, % of control at 10 µM",[9],66.7%
same,GI50,[10],2560 nM
same,GI50,[11],2070 nM
same,"growth, % of control at 10 µM",[12],14.9%
same,"growth, % of control at 10 µM",[13],39.3%
same,GI50,NCI-H522,2800 nM
same,GI50,MDA-MB-435,260 nM
same,GI50,[14],1040 nM
same,GI50,[15],2160 nM
same,GI50,SK-MEL-28,4590 nM
same,GI50,[16],2160 nM
same,"growth, % of control at 10 µM",[17],30.1%
same,"growth, % of control at 10 µM",[18],57.1%
same,GI50,[19],4570 nM
same,GI50,[20],1520 nM
same,GI50,[21],8850 nM
same,"growth, % of control at 10 µM",[22],21.3%
same,"growth, % of control at 10 µM",ACHN,51.3%
same,GI50,[23],3240 nM
same,"growth, % of control at 10 µM",CCRF-CEM [24],6.4%
same,GI50,SK-MEL-2,1840 nM
same,"growth, % of control at 10 µM",Malme-3M,51.8%
same,GI50,M14,1630 nM
same,"growth, % of control at 10 µM",SR,1.8%
same,GI50,CCRF-CEM [25],3760 nM
same,GI50,[26],9640 nM
same,"growth, % of control at 10 µM",[27],20%
same,"growth, % of control at 10 µM",[28],31.6%
same,GI50,A549,4120 nM
same,GI50,[29],2770 nM
same,"growth, % of control at 10 µM",[30],19.6%
